Measurements: ChEMBL document CHEMBL1149458, “Synthesis and pharmacological evaluation of second-generation phosphatidic acid derivatives as lysophosphatidic acid receptor ligands” (Bioorg Med Chem Lett, 2006)
Blank lines part the entries; values can stand above or below the molecule they belong to. Activity calls are given as the source filed them. The calls are words filed in the database; no cut-off is given here.

Tests used:
[1] = target: T1, Lysophosphatidic acid receptor 3 (Homo sapiens) (UniProt Q9UBY5); test: Activity at LPA3 receptor transfected RH7777 cells; assay type: cell-based
T1 sequence (whole entry): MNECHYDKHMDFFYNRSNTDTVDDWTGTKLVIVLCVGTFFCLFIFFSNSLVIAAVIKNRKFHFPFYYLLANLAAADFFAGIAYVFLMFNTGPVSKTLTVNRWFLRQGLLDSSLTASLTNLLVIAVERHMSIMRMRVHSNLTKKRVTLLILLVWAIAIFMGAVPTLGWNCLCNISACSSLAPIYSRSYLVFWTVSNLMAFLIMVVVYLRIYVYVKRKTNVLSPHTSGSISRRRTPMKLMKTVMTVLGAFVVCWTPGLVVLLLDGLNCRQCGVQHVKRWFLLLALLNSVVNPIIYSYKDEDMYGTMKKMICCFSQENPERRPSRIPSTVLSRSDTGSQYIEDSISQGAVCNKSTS
Outline: (§1)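 RH7777 cells, which lack LPA GPCR, stably transfected with the single receptor (LPA2 or LPA3). Intracellular Ca2+ transients recorded after applying increasing compound concentrations, benchmarked against LPA 18:1, to assess agonist and antagonist activity.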

[2] = system: RH7777 (Rattus norvegicus); test: Ability to evoke intracellular calciums transient in wild-type RH7777 cells
[3] = target: T2, Peroxisome proliferator-activated receptor gamma (Homo sapiens) (UniProt P37231); test: Activation of PPARgamma in CV1 cells transfected with PPARgamma and luciferase reporter gene; assay type: functional, cell-based; conditions: CV-1
T2 sequence (whole entry): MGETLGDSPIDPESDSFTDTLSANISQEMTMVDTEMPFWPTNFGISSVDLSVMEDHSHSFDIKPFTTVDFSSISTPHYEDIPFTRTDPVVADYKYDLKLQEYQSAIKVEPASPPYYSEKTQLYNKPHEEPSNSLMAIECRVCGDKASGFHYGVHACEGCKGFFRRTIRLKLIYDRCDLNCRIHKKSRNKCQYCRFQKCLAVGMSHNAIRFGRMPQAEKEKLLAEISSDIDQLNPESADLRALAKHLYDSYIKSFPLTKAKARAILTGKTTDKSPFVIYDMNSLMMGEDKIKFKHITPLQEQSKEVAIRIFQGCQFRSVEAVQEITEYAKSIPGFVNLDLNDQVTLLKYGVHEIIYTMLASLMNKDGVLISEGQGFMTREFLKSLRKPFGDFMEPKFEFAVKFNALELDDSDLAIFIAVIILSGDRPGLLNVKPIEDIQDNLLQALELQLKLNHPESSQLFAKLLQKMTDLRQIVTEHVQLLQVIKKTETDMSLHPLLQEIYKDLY
Outline: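 CV1 cells transfected with PPARγ and a PPRE-Acox-Rluc reporter, treated 20 h with vehicle or 10 µM compound in DMSO. Luciferase and β-galactosidase activities measured in cell lysate (mean ± SEM, n = 4). Rosiglitazone used as reference agonist; significance versus vehicle control.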

[4] = target: Lysophosphatidic acid receptor 1 (Homo sapiens, UniProt Q92633); test: Activity at LPA1 receptor transfected RH7777 cells; assay type: cell-based
Lysophosphatidic acid receptor 1, sequence (Q92633 whole entry): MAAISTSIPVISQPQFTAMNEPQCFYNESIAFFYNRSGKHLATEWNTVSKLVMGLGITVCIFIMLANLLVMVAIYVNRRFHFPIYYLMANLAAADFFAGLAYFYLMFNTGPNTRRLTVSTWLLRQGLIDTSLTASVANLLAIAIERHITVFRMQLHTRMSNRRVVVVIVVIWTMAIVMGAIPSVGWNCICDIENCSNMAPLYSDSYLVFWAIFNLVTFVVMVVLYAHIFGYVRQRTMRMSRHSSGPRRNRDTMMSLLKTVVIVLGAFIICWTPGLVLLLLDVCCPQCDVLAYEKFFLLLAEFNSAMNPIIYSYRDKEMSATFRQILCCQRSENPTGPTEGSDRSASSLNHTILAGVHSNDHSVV
Outline: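 RH7777 cells, which lack endogenous LPA GPCR, were stably transfected with LPA1. Intracellular Ca2+ transients were recorded after applying increasing concentrations of compound to build dose–response relationships, with LPA 18:1 as the reference agonist.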

[5] = target: Lysophosphatidic acid receptor 2 (Homo sapiens) (UniProt Q9HBW0); test: Activity at LPA2 receptor transfected RH7777 cells; assay type: cell-based; outline: as §1
Lysophosphatidic acid receptor 2 (Homo sapiens), sequence (Q9HBW0 whole entry): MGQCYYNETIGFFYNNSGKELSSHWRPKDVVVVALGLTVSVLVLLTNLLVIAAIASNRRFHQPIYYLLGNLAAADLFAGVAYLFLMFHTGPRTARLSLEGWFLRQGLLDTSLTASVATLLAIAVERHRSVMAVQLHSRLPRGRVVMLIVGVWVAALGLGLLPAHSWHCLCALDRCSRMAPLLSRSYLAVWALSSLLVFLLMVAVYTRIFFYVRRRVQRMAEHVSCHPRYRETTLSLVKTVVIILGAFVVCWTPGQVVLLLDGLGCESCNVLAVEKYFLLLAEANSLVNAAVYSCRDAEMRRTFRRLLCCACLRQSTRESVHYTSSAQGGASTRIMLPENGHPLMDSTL

Autotaxin = Autotaxin (Homo sapiens, UniProt Q13822); test: Inhibition of recombinant ATX from transfected HEK293 cells; assay type: cell-based; conditions: for inhibition: concentration not given here
Outline: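 Recombinant ATX in conditioned medium from transiently transfected HEK293 cells, assayed by hydrolysis of the substrate bis(para-nitrophenyl) phosphate.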

Emax [1]: 109% | Activity [3]: Active | Emax [4]: 57%
SMILES: CCCCCCCCOC[C@H](COP(=O)(O)O)OCCCCCCCC
Activity [2]: inactive

SMILES: CCCCCCCC(=O)OC[C@@H](COP(O)(O)=S)OC(=O)CCCCCCC
Emax [5]: 17% | Emax [1]: 30% | Activity [3]: inactive | IC50 (Autotaxin): 727 nM | inhibition (Autotaxin): 52.3%

SMILES: CCCCCCCC(=O)OC[C@H](COP(O)(O)=S)OC(=O)CCCCCCC
Emax [5]: 58% | Activity [3]: inactive | IC50 (Autotaxin): 597 nM | inhibition (Autotaxin): 72.5%

SMILES: CCCCCCCCOC[C@@H](COP(O)(O)=S)OCCCCCCCC
Activity [2]: inactive | Activity [3]: Active

SMILES: CCCCCCCCOC[C@H](COP(O)(O)=S)OCCCCCCCC
Emax [5]: 27% | Emax [1]: 109% | Activity [2]: inactive | Activity [3]: Active | Emax [4]: 30%

Activity [3]: inactive
SMILES: CCCCCCCCNC(=O)[C@@H](COP(=O)(O)O)NC(=O)CCCCCCC

IC50 [4]: 692 nM | Ki [4]: 407 nM | IC50 (Autotaxin): 1640 nM | inhibition (Autotaxin): 49.9%
SMILES: CCCCCCCC(=O)OC[C@H](COP(=O)(O)O)OC(=O)CCCCCCC

SMILES: CCCCCCCCNC(=O)[C@H](COP(O)(O)=S)NC(=O)CCCCCCC
Activity [3]: inactive

Activity [3]: inactive
SMILES: CCCCCCCC(=O)OC[C@@H](COP(=O)(O)O)OC(=O)CCCCCCC

Activity [3]: Active
SMILES: CCCCCCCCOC[C@@H](COP(=O)(O)O)OCCCCCCCC
Activity [2]: inactive

SMILES: CCCCCCCCNC(=O)[C@@H](COP(O)(O)=S)NC(=O)CCCCCCC
Activity [3]: inactive
